Assay results reported in ChEMBL document CHEMBL1649231, “In vitro activities of panduratin A against clinical Staphylococcus strains” (2009).
≈ marks a conversion by molar mass, not a printed value.

What was measured:
Format in all cases: functional
Staphylococcus hominis [1] = experiment: Antimicrobial activity against methicillin-susceptible coagulase-negative Staphylococcus hominis after 24 hrs by broth microdilution method
In short: (§1)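 Clinical isolates came from blood, body fluids, genital secretions, pus or sputum, identified conventionally or by Vitek. MICs were run by CLSI M7-A6 broth microdilution in Mueller-Hinton broth with 5 × 10^5 CFU/ml inoculum. Agents were twofold serially diluted, starting from 10% DMSO. Drug-free and uninoculated controls were included. Plates were incubated aerobically at 37°C for 24 h; MIC is the lowest concentration giving no visible growth.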

Staphylococcus simulans [2] = experiment: Bactericidal activity against methicillin-susceptible coagulase-negative Staphylococcus simulans after 24 hrs by plate counting method
In short: (§2)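 Clinical staphylococcal isolates from patient body fluids, blood, genital secretions, pus or sputum; species by conventional methods or Vitek. Twofold dilutions in Mueller-Hinton broth, inoculum 5 × 10^5 CFU/ml, 37°C aerobic 24 h (CLSI M7-A6 microdilution). About 100 μl from each well without visible growth spread on MHA; 37°C 24 h. MBC = lowest concentration giving no growth on agar.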

Mammaliicoccus sciuri [3] = experiment: Bactericidal activity against methicillin-susceptible coagulase-negative Staphylococcus sciuri after 24 hrs by plate counting method; in short: as §2
[4] = system: Staphylococcus haemolyticus; experiment: Bactericidal activity against methicillin-susceptible coagulase-negative Staphylococcus haemolyticus after 24 hrs by plate counting method; in short: as §2
Mammaliicoccus sciuri [5] = experiment: Antimicrobial activity against methicillin-resistant coagulase-negative Staphylococcus sciuri after 24 hrs by broth microdilution method; in short: as §1
[6] = system: Staphylococcus haemolyticus; experiment: Antimicrobial activity against methicillin-susceptible coagulase-negative Staphylococcus haemolyticus after 24 hrs by broth microdilution method; in short: as §1
[7] = system: Staphylococcus haemolyticus; experiment: Antimicrobial activity against methicillin-resistant coagulase-negative Staphylococcus haemolyticus assessed as susceptible isolates after 24 hrs by broth microdilution method
Staphylococcus aureus [8] = experiment: Bactericidal activity against methicillin-susceptible Staphylococcus aureus after 24 hrs by plate counting method; in short: as §2
Staphylococcus hominis [9] = experiment: Bactericidal activity against methicillin-susceptible coagulase-negative Staphylococcus hominis after 24 hrs by plate counting method; in short: as §2
[10] = system: Staphylococcus epidermidis; experiment: Antimicrobial activity against methicillin-susceptible coagulase-negative Staphylococcus epidermidis assessed as susceptible isolates after 24 hrs by broth microdilution method
Mammaliicoccus sciuri [11] = experiment: Antimicrobial activity against methicillin-susceptible coagulase-negative Staphylococcus sciuri after 24 hrs by broth microdilution method; in short: as §1
Staphylococcus aureus [12] = experiment: Antimicrobial activity against methicillin-susceptible Staphylococcus aureus after 24 hrs by broth microdilution method; in short: as §1
Staphylococcus hominis [13] = experiment: Bactericidal activity against methicillin-resistant coagulase-negative Staphylococcus hominis after 24 hrs by plate counting method; details: Staphylococcus hominis, 24 h
Staphylococcus hominis [14] = experiment: Antimicrobial activity against methicillin-susceptible coagulase-negative Staphylococcus hominis assessed as susceptible isolates after 24 hrs by broth microdilution method
[15] = system: Staphylococcus haemolyticus; experiment: Bactericidal activity against methicillin-resistant coagulase-negative Staphylococcus haemolyticus after 24 hrs by plate counting method; details: Staphylococcus haemolyticus, 24 h
Staphylococcus simulans [16] = experiment: Bactericidal activity against methicillin-resistant coagulase-negative Staphylococcus simulans after 24 hrs by plate counting method; details: Staphylococcus simulans, 24 h; in short: as §2
Mammaliicoccus sciuri [17] = experiment: Bactericidal activity against methicillin-resistant coagulase-negative Staphylococcus sciuri after 24 hrs by plate counting method; details: Mammaliicoccus sciuri, 24 h; in short: as §2
[18] = system: Staphylococcus epidermidis; experiment: Antimicrobial activity against methicillin-susceptible coagulase-negative Staphylococcus epidermidis after 24 hrs by broth microdilution method; in short: as §1
Staphylococcus aureus [19] = experiment: Antimicrobial activity against methicillin-resistant Staphylococcus aureus after 24 hrs by broth microdilution method; in short: as §1
Staphylococcus simulans [20] = experiment: Antimicrobial activity against methicillin-susceptible coagulase-negative Staphylococcus simulans assessed as susceptible isolates after 24 hrs by broth microdilution method
In short: (§3)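 Clinical isolates from blood, body fluids, pus, sputum or genital secretions, identified conventionally or by Vitek, were tested alongside ATCC 29213 and ATCC 12228 controls. CLSI M7-A6 broth microdilution in Mueller-Hinton broth used twofold dilutions from a 10% DMSO solution and 5 × 10^5 CFU/ml inoculum. Drug-free and uninoculated wells served as controls; incubation was aerobic at 37°C for 24 h. MIC was the lowest concentration with no visible growth.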

Staphylococcus simulans [21] = experiment: Antimicrobial activity against methicillin-susceptible coagulase-negative Staphylococcus simulans after 24 hrs by broth microdilution method; in short: as §1
Staphylococcus hominis [22] = experiment: Antimicrobial activity against methicillin-resistant coagulase-negative Staphylococcus hominis assessed as susceptible isolates after 24 hrs by broth microdilution method
[23] = system: Staphylococcus epidermidis; experiment: Antimicrobial activity against methicillin-resistant coagulase-negative Staphylococcus epidermidis assessed as susceptible isolates after 24 hrs by broth microdilution method
Staphylococcus simulans [24] = experiment: Antimicrobial activity against methicillin-resistant coagulase-negative Staphylococcus simulans after 24 hrs by broth microdilution method; in short: as §1
[25] = system: Staphylococcus haemolyticus; experiment: Antimicrobial activity against methicillin-resistant coagulase-negative Staphylococcus haemolyticus after 24 hrs by broth microdilution method; in short: as §1
Staphylococcus aureus [26] = experiment: Bactericidal activity against methicillin-resistant Staphylococcus aureus after 24 hrs by plate counting method
Staphylococcus aureus [27] = experiment: Antimicrobial activity against methicillin-resistant Staphylococcus aureus assessed as susceptible isolates after 24 hrs by broth microdilution method
Staphylococcus aureus [28] = experiment: Antimicrobial activity against methicillin-susceptible Staphylococcus aureus assessed as susceptible isolates after 24 hrs by broth microdilution method
[29] = system: Staphylococcus epidermidis; experiment: Antimicrobial activity against methicillin-resistant coagulase-negative Staphylococcus epidermidis after 24 hrs by broth microdilution method; in short: as §1
[30] = system: Staphylococcus epidermidis; experiment: Bactericidal activity against methicillin-susceptible coagulase-negative Staphylococcus epidermidis after 24 hrs by plate counting method; in short: as §2
Staphylococcus hominis [31] = experiment: Antimicrobial activity against methicillin-resistant coagulase-negative Staphylococcus hominis after 24 hrs by broth microdilution method; in short: as §1
Mammaliicoccus sciuri [32] = experiment: Antimicrobial activity against methicillin-susceptible coagulase-negative Staphylococcus sciuri assessed as susceptible isolates after 24 hrs by broth microdilution method; in short: as §3
[33] = system: Staphylococcus epidermidis; experiment: Bactericidal activity against methicillin-resistant coagulase-negative Staphylococcus epidermidis after 24 hrs by plate counting method; details: Staphylococcus epidermidis, 24 h
[34] = system: Staphylococcus haemolyticus; experiment: Antimicrobial activity against methicillin-susceptible coagulase-negative Staphylococcus haemolyticus assessed as susceptible isolates after 24 hrs by broth microdilution method

Question: Which MIC50 (Staphylococcus hominis [1]) does the source give for `CC(=O)NC[C@H]1CN(c2ccc(N3CCOCC3)c(F)c2)C(=O)O1` [LINEZOLID] here?
Answer: 0.25 µg/mL (≈ 0.741 µM)

Question: And the MIC90 (Staphylococcus hominis [1])?
Answer: 4 µg/mL (≈ 11.9 µM)

Question: What about the MBC50 (Staphylococcus simulans [2]) of the same compound?
Answer: 2 µg/mL (≈ 5.93 µM)

Question: And the MBC90 (Staphylococcus simulans [2])?
Answer: 4 µg/mL (≈ 11.9 µM)

Question: What about the MBC (Staphylococcus simulans [2]; Staphylococcus simulans, 24 h) of the same compound?
Answer: 0.25 µg/mL (≈ 0.741 µM)

Question: What about the MBC50 (Mammaliicoccus sciuri [3]) of the same compound?
Answer: 2 µg/mL (≈ 5.93 µM)

Question: And the MBC90 (Mammaliicoccus sciuri [3])?
Answer: 4 µg/mL (≈ 11.9 µM)

Question: What about the MBC (Mammaliicoccus sciuri [3]; Mammaliicoccus sciuri, 24 h) of the same compound?
Answer: 0.25 µg/mL (≈ 0.741 µM)

Question: And the MBC50 [4]?
Answer: 2 µg/mL (≈ 5.93 µM)

Question: And the MBC90 [4]?
Answer: 4 µg/mL (≈ 11.9 µM)

Question: What about the MBC ([4]; Staphylococcus haemolyticus, 24 h) of the same compound?
Answer: 0.25 µg/mL (≈ 0.741 µM)

Question: And the MIC50 (Mammaliicoccus sciuri [5])?
Answer: 0.25 µg/mL (≈ 0.741 µM)

Question: And the MIC90 (Mammaliicoccus sciuri [5])?
Answer: 2 µg/mL (≈ 5.93 µM)

Question: What about the MIC50 [6] of the same compound?
Answer: 0.25 µg/mL (≈ 0.741 µM)

Question: What about the MIC90 [6] of the same compound?
Answer: 4 µg/mL (≈ 11.9 µM)

Question: And the Activity [7]?
Answer: 100%

Question: And the MBC50 (Staphylococcus aureus [8])?
Answer: 8 µg/mL (≈ 23.7 µM)

Question: What about the MBC90 (Staphylococcus aureus [8]) of the same compound?
Answer: 32 µg/mL (≈ 94.9 µM)

Question: And the MBC (Staphylococcus aureus [8]; Staphylococcus aureus, 24 h)?
Answer: 2 µg/mL (≈ 5.93 µM)

Question: And the MBC50 (Staphylococcus hominis [9])?
Answer: 2 µg/mL (≈ 5.93 µM)

Question: And the MBC90 (Staphylococcus hominis [9])?
Answer: 4 µg/mL (≈ 11.9 µM)

Question: What about the MBC (Staphylococcus hominis [9]; Staphylococcus hominis, 24 h) of the same compound?
Answer: 0.25 µg/mL (≈ 0.741 µM)

Question: And the Activity [10]?
Answer: 96%

Question: What about the MIC50 (Mammaliicoccus sciuri [11]) of the same compound?
Answer: 0.25 µg/mL (≈ 0.741 µM)

Question: What about the MIC90 (Mammaliicoccus sciuri [11]) of the same compound?
Answer: 4 µg/mL (≈ 11.9 µM)

Question: What about the MIC50 (Staphylococcus aureus [12]) of the same compound?
Answer: 1 µg/mL (≈ 2.96 µM)

Question: And the MIC90 (Staphylococcus aureus [12])?
Answer: 4 µg/mL (≈ 11.9 µM)

Question: And the MBC (Staphylococcus hominis [13])?
Answer: 0.5 µg/mL (≈ 1.48 µM)

Question: And the Activity (Staphylococcus hominis [14])?
Answer: 96%

Question: What about the MBC [15] of the same compound?
Answer: 0.5 µg/mL (≈ 1.48 µM)

Question: And the MBC (Staphylococcus simulans [16])?
Answer: 0.5 µg/mL (≈ 1.48 µM)

Question: And the MBC (Mammaliicoccus sciuri [17])?
Answer: 0.5 µg/mL (≈ 1.48 µM)

Question: And the MIC50 [18]?
Answer: 0.25 µg/mL (≈ 0.741 µM)

Question: What about the MIC90 [18] of the same compound?
Answer: 4 µg/mL (≈ 11.9 µM)

Question: And the MIC50 (Staphylococcus aureus [19])?
Answer: 1 µg/mL (≈ 2.96 µM)

Question: What about the MIC90 (Staphylococcus aureus [19]) of the same compound?
Answer: 2 µg/mL (≈ 5.93 µM)

Question: What about the Activity (Staphylococcus simulans [20]) of the same compound?
Answer: 96%

Question: And the MIC50 (Staphylococcus simulans [21])?
Answer: 0.25 µg/mL (≈ 0.741 µM)

Question: What about the MIC90 (Staphylococcus simulans [21]) of the same compound?
Answer: 4 µg/mL (≈ 11.9 µM)

Question: And the Activity (Staphylococcus hominis [22])?
Answer: 100%

Question: And the Activity [23]?
Answer: 100%

Question: And the MIC50 (Staphylococcus simulans [24])?
Answer: 0.25 µg/mL (≈ 0.741 µM)

Question: And the MIC90 (Staphylococcus simulans [24])?
Answer: 2 µg/mL (≈ 5.93 µM)

Question: What about the MIC50 [25] of the same compound?
Answer: 0.25 µg/mL (≈ 0.741 µM)

Question: And the MIC90 [25]?
Answer: 2 µg/mL (≈ 5.93 µM)

Question: And the MBC90 (Staphylococcus aureus [26])?
Answer: 16 µg/mL (≈ 47.4 µM)

Question: What about the MBC (Staphylococcus aureus [26]; Staphylococcus aureus, 24 h) of the same compound?
Answer: 8 µg/mL (≈ 23.7 µM)

Question: What about the Activity (Staphylococcus aureus [27]) of the same compound?
Answer: 100%

Question: What about the Activity (Staphylococcus aureus [28]) of the same compound?
Answer: 96%

Question: What about the MIC50 [29] of the same compound?
Answer: 0.25 µg/mL (≈ 0.741 µM)

Question: And the MIC90 [29]?
Answer: 2 µg/mL (≈ 5.93 µM)

Question: And the MBC50 [30]?
Answer: 2 µg/mL (≈ 5.93 µM)

Question: And the MBC90 [30]?
Answer: 4 µg/mL (≈ 11.9 µM)

Question: And the MBC ([30]; Staphylococcus epidermidis, 24 h)?
Answer: 0.25 µg/mL (≈ 0.741 µM)

Question: What about the MIC50 (Staphylococcus hominis [31]) of the same compound?
Answer: 0.25 µg/mL (≈ 0.741 µM)

Question: And the MIC90 (Staphylococcus hominis [31])?
Answer: 2 µg/mL (≈ 5.93 µM)

Question: What about the Activity (Mammaliicoccus sciuri [32]) of the same compound?
Answer: 96%

Question: What about the MBC [33] of the same compound?
Answer: 0.5 µg/mL (≈ 1.48 µM)

Question: What about the Activity [34] of the same compound?
Answer: 96%
